# Bioassay records as filed in PubChem BioAssay.
# TRPC6 activator = activates the mouse TRPC6 cation channel. Q61143. HEK293-TRPC6 membrane potential dye fluorescence; hits give high values. B-score at 10 µM. 0.13% of 310,000 active;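 active = B-score of the integrated fluorescence ratio above library mean plus 3 SD, and starting fluorescence ratio within library mean plus 5 SD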;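 also: higher score means more depolarization so channel activation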
# TRPC4 agonist = TRPC4 (mouse) channel activation. Q9QUQ5. 0.49% of 310,000 active. B-score at 10 µM. HEK293 TRPC4beta/mu-opioid, Fluo4 calcium fluorescence; hits give high values;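 active = B-score above 5 SD of library B-scores, and initial fluorescence ratio not above library mean plus 5 SD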;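 also: positive B-score marks a calcium rise read as TRPC4 activation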
# Target sequence (Q9QUQ5 whole entry, looked up): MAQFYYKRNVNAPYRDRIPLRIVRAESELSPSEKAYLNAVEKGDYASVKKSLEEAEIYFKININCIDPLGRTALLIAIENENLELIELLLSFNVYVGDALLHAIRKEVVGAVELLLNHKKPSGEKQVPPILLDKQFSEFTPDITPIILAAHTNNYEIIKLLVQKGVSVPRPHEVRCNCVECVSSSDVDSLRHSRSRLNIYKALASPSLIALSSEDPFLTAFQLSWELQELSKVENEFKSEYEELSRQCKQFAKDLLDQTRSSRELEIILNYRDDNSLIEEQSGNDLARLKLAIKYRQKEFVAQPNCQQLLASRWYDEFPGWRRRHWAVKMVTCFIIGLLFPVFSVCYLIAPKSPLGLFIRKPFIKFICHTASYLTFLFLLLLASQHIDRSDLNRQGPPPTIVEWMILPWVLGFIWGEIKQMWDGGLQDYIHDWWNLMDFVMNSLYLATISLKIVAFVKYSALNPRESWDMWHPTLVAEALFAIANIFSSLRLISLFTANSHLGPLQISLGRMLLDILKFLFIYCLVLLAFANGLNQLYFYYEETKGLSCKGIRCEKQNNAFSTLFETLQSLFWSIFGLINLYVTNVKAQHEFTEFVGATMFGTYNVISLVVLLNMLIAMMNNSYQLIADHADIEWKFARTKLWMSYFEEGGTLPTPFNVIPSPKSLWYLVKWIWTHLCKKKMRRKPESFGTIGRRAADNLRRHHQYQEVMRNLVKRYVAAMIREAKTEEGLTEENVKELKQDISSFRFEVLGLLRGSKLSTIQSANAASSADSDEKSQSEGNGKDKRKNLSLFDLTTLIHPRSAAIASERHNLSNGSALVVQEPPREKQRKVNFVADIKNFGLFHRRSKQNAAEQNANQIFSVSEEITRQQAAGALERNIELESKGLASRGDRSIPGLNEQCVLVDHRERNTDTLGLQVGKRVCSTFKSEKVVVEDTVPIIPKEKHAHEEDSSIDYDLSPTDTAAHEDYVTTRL
#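 Material: HEK293 stable line with TRPC4beta plus mu-opioid receptor; technique: Fluo4 calcium-sensitive dye fluorescence, kinetic, 1 Hz baseline; timing: Fluo4 dye loading 45 min at room temperature, 110 s recording; controls: assay buffer as low control, maximal DAMGO as high control; read-out: integrated baseline-normalised fluorescence ratio, converted to per-well B score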
# TRPC4 block = TRPC4 (mouse) channel inhibition | 0.39% of 300,000 active | AID 2247 | HEK293 TRPC4beta/mu-opioid, DAMGO-evoked Fluo4 calcium flux; hits give low values | B-score at 10 µM;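 active = B-score over 3 SD under the library average, no early fluorescence shift, positive overall ratio signal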
#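 test system = HEK293 cells with stable TRPC4beta plus mu-opioid receptor expression | detection = Fluo4 Ca2+ flux fluorescence | read-out = integrated fluorescence ratio relative to baseline, converted to per-well B score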
# TRPC6 inh = mouse TRPC6 channel inhibition; 1.1% of 310,000 active; AID 2553; HEK293-TRPC6, membrane potential dye, ACh-evoked depolarization; hits give low values; B-score at 10 µM;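 active = B-score under library mean minus 3 SD, initial fluorescence not abnormally high, positive integrated signal ratio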;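 also: B-score derived from integrated fluorescence ratio over the kinetic read; more negative B-score means stronger inhibition of depolarization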
# TRPC4 potent = allosteric potentiators of mouse TRPC4 channel. Q9QUQ5. HEK293 TRPC4beta/mu-opioid, DAMGO EC20, Fluo-4 Ca2+ flux; hits give high values. B-score at 10 µM. 0.42% of 310,000 active. AID 2227;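 active = B-score of calcium response area above 5 SD of library B-scores, with initial fluorescence ratio within 5 SD of library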;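 also: B-score of integrated fluorescence ratio over time as area under calcium response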
# TRPC4 sel inh 2 = second selectivity test of TRPC6 inhibitors: effect on mouse TRPC4. shares compounds with TRPC6 inh. HEK293 TRPC4/MOR, membrane potential dye fluorescence; channel activated by saturating DAMGO dose. inhibition, % at 10 µM. 42% of 920 active. AID 2776;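 active = compounds whose fluorescence signal differed from control wells by over 3 SD, either direction, in both duplicate plates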
# TRPC4 spec = mouse TRPC4 off-target activity of TRPC6 inhibitors; shares compounds with TRPC6 inh; HEK293 TRPC4/mu-opioid, membrane potential fluorescence; activity change, negative = inhibition, % at 10 µM; 61% of 920 active; AID 2777;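 active = rise or fall in signal beyond 3 SD of buffer-only wells in both replicate plates, either sign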;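 also: integrated kinetic ratio of fluorescence range over baseline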
# HEK293 MPD ctr 2-1 = second check of TRPC6 inhibitor effects in parental HEK293 cells; parental HEK293 membrane potential dye fluorescence; maximal acetylcholine challenge after compound addition; 31% of 920 active; AID 2779; signal change vs control, % at 10 µM; shares compounds with TRPC6 inh;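 active = membrane potential signal moving either way by over 3 SD of the maximum-effect control, in both duplicate plates, meaning non-specific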
# HEK293 MPD ctr-1 = checks TRPC6 inhibitor effects in parental HEK293 cells; shares compounds with TRPC6 inh; 60% of 920 active; membrane potential signal change, % at 10 µM; parental HEK293 membrane potential dye fluorescence;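 active = membrane potential signal shifting up or down by more than 3 SD of buffer-only wells, on both duplicate plates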
# HEK293 MPD ctr-2 = counter-screen for TRPC6 modulators: effect in parental HEK293 cells. shares compounds with TRPC6 inh. membrane potential dye fluorescence. membrane potential signal change, % at 10 µM. 51% of 2,400 active. AID 488924;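 active = membrane potential signal moves up or down beyond 5 SD from buffer-only wells, on both duplicate plates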
# HEK293 MPD ctr 2-2 = parental HEK293 nonspecific activity of TRPC6 modulators, second screen; shares compounds with TRPC6 inh; membrane potential dye fluorescence; after compound, maximal acetylcholine stimulation; inhibition, % at 10 µM; 14% of 2,400 active; AID 488926;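 active = membrane potential signal drops by more than 5 SD from the mean control signal, in both duplicate plates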;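 also: plate controls were acetylcholine ECmax control wells for no effect and buffer only wells for full effect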
# TRPC4/MOR mod = selectivity of TRPC6 modulators against mouse TRPC4. HEK293 TRPC4/mu-opioid, membrane potential fluorescence. AID 488927. shares compounds with TRPC6 inh. 69% of 2,400 active. percent change from control (negative = decrease, positive = increase), % at 10 µM;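 active = membrane potential signal moved up or down beyond 5 SD of buffer control wells, in both duplicate plates, actives on both sides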;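 also: plate controls were assay buffer wells for no effect and DAMGO maximal-effect wells for full effect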
# TRPC4/MOR inh 2 = mouse TRPC4 off-target activity of TRPC6 modulators, second screen; inhibition, % at 10 µM; shares compounds with TRPC6 inh; HEK293 TRPC4/mu-opioid, membrane potential dye fluorescence; stimulated with maximal-effect DAMGO; 55% of 2,400 active;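 active = drop in membrane potential signal beyond 5 SD of the control wells in both duplicate plates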;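 also: TRPC4 counter screen for TRPC6 hits run under conditions tuned for TRPC6 not TRPC4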
# TRPC6 inh conf = confirmation of mouse TRPC6 inhibitors; shares compounds with TRPC6 inh; HEK293-TRPC6, membrane potential dye, ACh-evoked depolarization; inhibition, % at 10 µM; 43% of 3,300 active;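 active = fluorescence ratio falls more than 5 SD below the full-stimulation control mean, in both duplicate runs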;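 also: integrated fluorescence ratio of peak minus minimum over baseline after agonist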
# TRPC6 act conf = confirmation of mouse TRPC6 activators. 11% of 2,800 active. activation, % at 10 µM. HEK293-TRPC6 membrane potential dye fluorescence, FDSS. shares compounds with TRPC6 inh;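 active = ratio signal rise beyond 5 SD above unstimulated control wells' mean, seen in both duplicate runs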;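 also: plate controls were buffer EC0 wells for no effect and acetylcholine ECmax response for full effect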
# Starred values were filed as active, the others as inactive; i = inactive; nt = no result shown; + = active, no number. This is a sample that favours compounds with a hit; in the whole collection about 2.3% have one here.
SMILES,TRPC6 activator,TRPC4 agonist,TRPC4 block,TRPC6 inh,TRPC4 potent,HEK293 MPD ctr-2,HEK293 MPD ctr 2-2,TRPC4/MOR mod,TRPC4/MOR inh 2,TRPC6 inh conf,TRPC6 act conf,others
CCn1c(/C=C/Nc2ccccc2)[n+](CC)c2ccc(Cl)cc21,i,i,i,-5.2*,i,-186%*,i,-34%*,56%*,50%*,i,
Cc1cccn2c(=O)c3cc(C#N)c(=N)n(CCCN4CCOCC4)c3nc12,i,i,i,-8.6*,i,-84%*,118%*,-26%*,68%*,57%*,i,
Cc1ccc(S(=O)(=O)/C(C#N)=C/c2c(N3CCN(C)CC3)nc3c(C)cccn3c2=O)cc1,i,i,i,-6.8*,i,i,i,-17%*,83%*,i,i,
CN1CCc2c1nc1ccccc1c2NC(=O)CN1CCCC1,i,i,i,-6.5*,i,-278%*,i,-46%*,46%*,i,i,
O=C(/C=C/c1ccc(S(=O)(=O)N2CCOCC2)cc1)NC(=S)Nc1ccc(N2CCOCC2)cc1,i,i,i,i,12*,nt,nt,nt,nt,nt,nt,
CC(C)CNC(=O)CC(=O)N/N=C/c1ccc(F)cc1,i,i,i,i,i,nt,nt,nt,nt,nt,nt,
O=C(CN1CCN(Cc2ccc(Cl)cc2)C1=O)NCCCN1CCOCC1,i,i,i,i,i,nt,nt,nt,nt,nt,nt,
COc1nc(-c2ccc(Cl)cc2Cl)nc2ccccc12,i,i,i,i,i,nt,nt,nt,nt,nt,nt,
CCCCCCCn1c(=N)n(CC(O)c2ccco2)c2ccccc21 (stereo not given),i,i,i,-5.4*,i,235%*,i,44%*,93%*,70%*,nt,
COC(=O)c1cc(C(=O)c2cc(F)ccc2O)cn2c(=O)c3c(C)c(C)sc3nc12,i,i,i,-5.4*,i,i,i,i,44%*,i,i,
N#Cc1c(Cl)nsc1NC(=O)c1ccccc1,i,i,i,-5.3*,i,256%*,i,101%*,80%*,71%*,nt,
Cc1sc2nc(CN3CCCC3)nc(NCc3ccncc3)c2c1C,i,i,i,i,i,nt,nt,nt,nt,nt,nt,
CCN1CCN(c2nc3c(C)cccn3c(=O)c2/C=C(\C#N)C(=O)NCCOC)CC1,i,i,i,-5.5*,i,-278%*,i,-52%*,i,i,i,
CCOC(=O)COc1c(OC)cc(Cl)cc1C1NC(=O)NC(C)=C1C(C)=O (stereo not given),i,i,i,i,i,nt,nt,nt,nt,nt,nt,
N#C/C(=C/c1ccc(N2CCCCCC2)o1)c1ccc(F)cc1,i,i,i,i,i,nt,nt,nt,nt,nt,nt,
C=CCn1c(SCC(=O)Nc2sc3c(c2C#N)CCC3)nnc1C1COc2ccccc2O1 (stereo not given),i,i,i,i,i,nt,nt,nt,nt,nt,nt,
Cc1ccn2c(Nc3ccccc3C)c(-c3cccnc3)nc2c1,i,i,i,-5.7*,i,-166%*,i,-32%*,77%*,46%*,i,
CCc1nccn1S(=O)(=O)c1cc(OC)ccc1OC,i,i,i,i,i,nt,nt,nt,nt,nt,nt,
CCN(CCCNc1ncnc2nc[nH]c12)c1cccc(C)c1,i,i,i,-6.3*,i,i,i,i,i,i,i,
CCOc1cc(CNCc2ccccc2)ccc1OCc1ccc(Cl)cc1,i,i,i,i,i,nt,nt,nt,nt,nt,nt,
O=C(CCc1nnc(-c2ccccc2)o1)c1ccc(Cl)cc1,i,i,i,i,i,nt,nt,nt,nt,nt,nt,
Cc1cccc(NC(=O)CSc2nc3nc(C)cc(C)c3c(=O)[nH]2)c1,i,i,i,-6.9*,i,nt,nt,nt,nt,i,i,TRPC4 sel inh 2=i;TRPC4 spec=i;HEK293 MPD ctr 2-1=i;HEK293 MPD ctr-1=i
COC(=O)c1ccc(NC(=O)N2CCCC(C(=O)c3ccccc3OC)C2)cc1 (stereo not given),i,i,i,-9.2*,i,nt,nt,nt,nt,i,nt,TRPC4 sel inh 2=i;TRPC4 spec=i;HEK293 MPD ctr 2-1=226%*;HEK293 MPD ctr-1=i
Cc1ccccc1Cn1c(=N)n(CC(O)c2ccco2)c2ccccc21 (stereo not given),i,i,-6*,-5.2*,i,143%*,i,49%*,99%*,48%*,nt,
COc1ccccc1-n1cc(CN2CCN(C3CCCC3)C(CCO)C2)cn1 (stereo not given),i,i,i,-5.2*,i,i,i,10%*,i,36%*,nt,
CN(C)c1ccc(C(=O)N/N=C/c2ccccn2)cc1,i,i,i,-6.6*,i,-159%*,i,-28%*,36%*,i,i,
Cc1c(OCC(=O)N2C[C@H]3C[C@@H](C2)c2cccc(=O)n2C3)ccc2c3c(c(=O)oc12)CCC3,i,i,i,i,i,nt,nt,nt,nt,nt,nt,
c1ccc(Cn2nnc3ccccc32)cc1,i,i,i,i,i,nt,nt,nt,nt,nt,nt,
CSc1nnc2c3cc(F)ccc3n(C)c2n1,i,i,i,i,i,nt,nt,nt,nt,nt,nt,
